Structures can show the parent of a compound that is named as a salt.
Legend:
MOR = assay: Ca2+ mobilization; type: cell-based; conditions: agonist; HEK-293 with chimeric G-protein delta6-Gqi4-myr
Outline: (§1)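 HEK-293 cells stably expressing the receptor, grown in DMEM with 10% FCS at 37 °C in 7% CO2, were transiently transfected with Δ6-Gqi4-myr (100 ng per 60,000 cells). After one day, cells were loaded with Ca2+ dye for 60 min and stimulated with increasing ligand concentrations to give dose–response curves and EC50. Each experiment was run at least three times in triplicate; values are means ± SEM.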

KOR = assay: Ca2+ mobilization; type: cell-based; conditions: agonist; HEK-293 with chimeric G-protein delta6-Gqi4-myr
Outline: as §1

## COC(=O)N1CCN(C(=O)Cc2ccc(Cl)c(Cl)c2)C(CN2CCCC2)C1 (centres unmarked) [GR89, 696, 4-[(3,4-Dichlorophenyl)acetyl]-3-(1-pyrrolidinylmethyl)-1-piperazine-carboxylic acid methyl ester fumarate]
MOR
  pEC50 (M) / MOR: 7.2 ± 0.2 pEC50 (M)
KOR
  pEC50 (M) / KOR: 10.1 ± 0.2 pEC50 (M)
